The subject of data set [1] is Mus musculus. In words: Effect on motor coordination in Swiss albino mouse at 200 mg/kg, ip by rotarod test. To be noted: in vivo. Further details: dose 200 mg/kg, route intraperitoneal. It counts as ADME, organism-based.
The test system of data set [2] is Mus musculus. Kind of data set: Acute toxicity in ip dosed Swiss albino mouse assessed as mortality within 48 hrs. It counts as organism-based. Conditions: in vivo. Summed up: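 Male Albino Swiss mice (18–30 g) received compound i.p. as a suspension in 0.5% aqueous methylcellulose, 10 mL kg-1. LD50 was calculated by the Litchfield–Wilcoxon method from mortality within 48 h.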

The species named for data set [3] is Mus musculus. In words: Decrease in body temperature in normothermic Swiss albino mouse within 60 to 120 mins. It counts as ADME, organism-based. To be noted: in vivo.
Data set [4] deals with Respiratory syncytial virus. Kind of data set: Antiviral activity against Respiratory syncytial virus infected in african green monkey Vero76 cells after 5 days by plaque reduction assay. In kind it is functional, organism-based. Conditions: Vero 76. Summed up: (§1)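 Vero 76 monolayers (2×10^5 cells/well, overnight) infected to give 50–100 PFU/well. Unadsorbed virus removed, then DMEM with 1% FCS, 0.75% methylcellulose and serial compound dilutions added. Incubated at 37 °C for 3 days (CVB-2, HSV-1) or 5 days (RSV). Fixed and stained with 50% ethanol/0.8% crystal violet in PBS; plaques counted.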
(In general: Plaque reduction counts the foci of infection that form in a cell layer.)

In data set [5] the test system is Mus musculus. In words: Decrease in 5-hydroxytryptophan-induced head twitch in Swiss albino mouse at 200 mg/kg, ip measured for 6 two mins interval. In kind it is functional, organism-based. Also on record: dose 200 mg/kg.
The subject of data set [6] is Human alphaherpesvirus 1. Kind of data set: Antiviral activity against HSV1 infected in african green monkey Vero76 cells after 3 days by plaque reduction assay. Conditions: Vero 76. In kind it is functional, organism-based. Summed up:
as §1

The species entered for data set [7] is Mus musculus. Kind of data set: Decrease in body temperature in normothermic Swiss albino mouse within 30 to 90 mins. It counts as ADME, organism-based. Conditions: in vivo.
The test system of data set [8] is Vesicular stomatitis virus. Kind of data set: Antiviral activity against Vesicular stomatitis virus infected in african green monkey Vero76 cells after 2 days by plaque reduction assay. In kind it is functional, organism-based. Conditions: Vero 76.
Data set [9] concerns Mus musculus. In words: Effect on pentylenetetrazole-induced clonic seizures in Swiss albino mouse at 200 mg/kg, ip. It counts as functional, organism-based. Also on record: dose 200 mg/kg. Put shortly: (§2)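 Mice pretreated i.p. with compound (200 mg kg-1, 0.5% methylcellulose suspension, 60 min), then pentylenetetrazole 110 mg kg-1 s.c. Scored as number of mice with clonic seizures, tonic convulsions, and deaths. Chi-square test with Yates correction.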

Data set [10] concerns Mus musculus. In words: Effect on motor coordination in Swiss albino mouse at 200 mg/kg, ip by chimney test. In kind it is ADME, organism-based. Also on record: dose 200 mg/kg, route intraperitoneal. Conditions: in vivo.
The subject of data set [11] is Mus musculus. Kind of data set: Depression of spontaneous locomotor activity in Swiss albino mouse at 0.05 times LD50, ip dose measured for 30 mins. In kind it is functional, organism-based. Put shortly: (§3)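 Spontaneous locomotion of single male Albino Swiss mice recorded in photoresistor actometers for 30 min. Compound given i.p. at 0.05 or 0.1 LD50 as 0.5% methylcellulose suspension 60 min before test. Vehicle controls. Student's t-test.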

Data set [12] relates to Mus musculus. Kind of data set: Depression of spontaneous locomotor activity in Swiss albino mouse at 0.1 times LD50, ip dose measured for 30 mins. In kind it is functional, organism-based. Put shortly:
as §3

Data set [13] has as its system Bovine viral diarrhea virus 1. Kind of data set: Antiviral activity against Bovine viral diarrhea virus infected in MDBK cells assessed as protection against virus induced cytopathogenicity after 3 to 4 days by MTT assay. In kind it is functional, organism-based. Summed up: (§4)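 Monolayers were grown overnight at 37 °C, 5% CO2: MDBK at 3×10^4 cells/well, BHK at 5×10^4 cells/well. Cells infected at m.o.i. 0.01. After 1 h, serial compound dilutions added in MEM with 1% FCS. Viability read by MTT after 3–4 days at 37 °C. EC50 is the concentration giving 50% protection from cytopathogenicity.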
For orientation: Cytopathic effects are the visible damage that an infection or toxin causes in cultured cells.

In data set [14] the test system is Vaccinia virus. Kind of data set: Antiviral activity against Vaccinia virus infected in african green monkey Vero76 cells after 3 days by plaque reduction assay. In kind it is functional, organism-based. Conditions: Orthopoxvirus vaccinia; Vero 76.
Data set [15] deals with Poliovirus 1. In words: Antiviral activity against Poliovirus type 1 Sabin infected in african green monkey Vero76 cells after 2 days by plaque reduction assay. In kind it is functional, cell-based. To be noted: Vero 76.
Data set [16] deals with Mammalian orthoreovirus 1. Kind of data set: Antiviral activity against Reo virus type-1 infected in BHK-21 cells assessed as protection against virus induced cytopathogenicity after 3 to 4 days by MTT assay. In kind it is functional, organism-based. Summed up:
as §4

The test system of data set [17] is Yellow fever virus. Kind of data set: Antiviral activity against Yellow fever virus infected in BHK-21 cells assessed as protection against virus induced cytopathogenicity after 3 to 4 days by MTT assay. It counts as functional, organism-based. Put shortly:
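BHK cells were seeded at 5 × 10^4 per well and grown overnight to monolayers, then infected at m.o.i. 0.01 in serum-free medium. One hour later, MEM Earle's with 1% FCS (final) and serial compound dilutions were added. After 3–4 days at 37 °C, viability was read by MTT. EC50 is the concentration giving 50% protection from virus-induced cytopathogenicity.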

Data set [18] relates to Mus musculus. Kind of data set: Effect on amphetamine-induced hyperactivity in Swiss albino mouse at 5 mg/kg, sc administered 30 mins before amphetamine challenge. In kind it is functional, organism-based. Also on record: dose 5 mg/kg. Put shortly: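 Mice received compound i.p. (0.1 LD50, 0.5% methylcellulose suspension) 60 min before test. Amphetamine 5 mg kg-1 s.c. was given 30 min before test. Locomotion of single male Albino Swiss mice recorded in photoresistor actometers for 30 min. Vehicle controls. Student's t-test.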

The test system of data set [19] is Mus musculus. In words: Antinociceptive activity in Swiss albino mouse assessed as protection against acetic acid-induced abdominal constriction at 200 mg/kg, ip measured for 10 mins by writhing test. In kind it is functional, organism-based. Also on record: dose 200 mg/kg. To be noted: Abdomen. (In general: An intraperitoneal irritant provokes the stretching counted in writhing tests.)

Data set [20] deals with Coxsackievirus B2. In words: Antiviral activity against Coxsackie virus B2 infected in african green monkey Vero76 cells after 3 days by plaque reduction assay. It counts as functional, organism-based. To be noted: Vero 76. Put shortly:
as §1

Data set [21] relates to Mus musculus. Kind of data set: Effect on pentylenetetrazole-induced tonic convulsion in Swiss albino mouse at 200 mg/kg, ip. Further details: dose 200 mg/kg. In kind it is functional, organism-based. Summed up: as §2
Data set [22] deals with Human immunodeficiency virus 1. In words: Antiviral activity against wild type HIV1 3B infected in human MT4 cells assessed as protection against virus induced cytopathogenicity after 4 days by MTT assay. It counts as functional, organism-based. To be noted: Human immunodeficiency virus 1, 3B, MT4, 96 h. Summed up:
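MT-4 cells (1×10^4/well) in RPMI with serial compound dilutions were infected with HIV-1 (100 CCID50; m.o.i. 0.01). After 4 days, viability was measured by MTT. EC50 is the concentration giving 50% protection from virus-induced cytopathogenicity. Compounds were prepared as 100 mM DMSO stocks diluted in medium.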

A short description of data set [23]: Cytotoxicity against human MT4 cells assessed as reduction of cell viability after 96 hrs by MTT assay. In kind it is cell-based. Summed up: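 Exponentially growing, mock-infected MT-4 cells were seeded at 1×10^5 cells mL-1 in RPMI-1640 with 10% FCS and penicillin/streptomycin, with serial compound dilutions. Incubated 96 h at 37 °C, 5% CO2, then viability read by MTT. CC50 is the concentration reducing viability by 50%.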

Active and inactive are the calls of the source. The rule behind the calls is not given here. Where only a bound is given, the exact number is not on record here.

With `CC1=CC2C(C(C)C)CC1C1C(=O)N(N3CCCCS/C3=N\c3ccc(C)cc3)C(=O)C21` (stereo not given), the Activity result is reported as “Non-toxic” in data set [1]; “Active” in data set [2]; “Toxic” in data set [3]; “Toxic” in data set [7]; “Non-toxic” in data set [10]. Besides, the result in [4], in [5], in data set [6], in data set [8], in data set [9] and in data set [11] was inactive. In addition, the result in data set [13], in data set [14], in [15], in data set [16], in data set [17] and in data set [18] was inactive. Besides, the outcome in data set [19], in data set [20] and in data set [21] was inactive. Also, in data set [12], the result was Active.
In the case of `CC(C)C12C=CC(C)(CC1)C1C(=O)N(N3CCCCS/C3=N\c3ccc(Cl)c(Cl)c3)C(=O)C12` (stereo not given), the Activity result was “Non-toxic” in data set [1]; “Active” in data set [2]; “Toxic” in data set [3]; “Toxic” in [7]; “Non-toxic” in data set [10]. Further, the EC50 in data set [22] was more than 100 µM. Also, the result in [4], in [6], in data set [8], in [9], in data set [11] and in [13] was inactive. The result in [14], in data set [15], in data set [16], in data set [17], in data set [18] and in [19] was inactive. The outcome in [20] and in data set [21] was inactive. The outcome in [5] and in [12] was Active. Moreover, the CC50 at 96 h in data set [23] is more than 100 µM.
For the compound `CC1=CC2C(C(C)C)CC1C1C(=O)N(N3CCCCS/C3=N\c3ccc(Cl)cc3)C(=O)C21` (stereo not given), the EC50 in [22] was more than 30 µM. Moreover, the outcome in data set [4], in [6], in data set [8], in [13], in data set [14] and in data set [15] was inactive. Further, the outcome in [16], in data set [17] and in data set [20] was inactive. The CC50 at 96 h in [23] was determined as 30 µM.

For orientation: EC50 means the concentration needed to bring the measured effect to its halfway point. The term CC50 denotes the concentration giving 50% cytotoxicity.

The values above are taken from ChEMBL document CHEMBL1156068, “Synthesis, pharmacological and antiviral activity of 1,3-thiazepine derivatives” (Eur J Med Chem, 2009).
